Here are results for 34 molecules from ChEMBL document CHEMBL1143117, “Synthesis and SAR of 2-aryloxy-4-alkoxy-pyridines as potent orally active corticotropin-releasing factor 1 receptor antagonists” (J Med Chem, 2008).

Converted amounts (≈) assume the structure as drawn.

Data set [1] deals with Rattus norvegicus. Briefly: Ex vivo displacement of [125]oCRF from CRF1 receptor in rat pituitary at 3.2 mg/kg, sc. The format is functional. The conditions noted are these: route subcutaneous. In outline:
(§1)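 Rats received 3.2 mg/kg p.o. or s.c. per line, and cortex and pituitary binding of ¹²⁵I-oCRF was measured 1 h later by one of two methods. Homogenate method: 25 mg wet tissue/mL in PIPES pH 7.0 buffer, 40 pM ligand, 2 h at room temperature, centrifuged, filtered, scintillation counted. Autoradiographic method: male Sprague-Dawley rats (N = 4), 16 µm sections, 60 pM ligand, 1 h at room temperature. Nonspecific binding was set with 1 µM rat/human CRF. Percent inhibition is mean ± SD.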

For data set [2], the system named is Rattus norvegicus. The data set is described as follows: Ex vivo displacement of [125]oCRF from CRF1 receptor in rat cortex at 3.2 mg/kg, sc. The format is functional. The conditions noted are these: route subcutaneous. In outline:
as §1

The target of data set [3] is T1, Corticotropin-releasing factor receptor 1 (Rattus norvegicus, UniProt P35353).
T1 sequence (P35353 whole entry): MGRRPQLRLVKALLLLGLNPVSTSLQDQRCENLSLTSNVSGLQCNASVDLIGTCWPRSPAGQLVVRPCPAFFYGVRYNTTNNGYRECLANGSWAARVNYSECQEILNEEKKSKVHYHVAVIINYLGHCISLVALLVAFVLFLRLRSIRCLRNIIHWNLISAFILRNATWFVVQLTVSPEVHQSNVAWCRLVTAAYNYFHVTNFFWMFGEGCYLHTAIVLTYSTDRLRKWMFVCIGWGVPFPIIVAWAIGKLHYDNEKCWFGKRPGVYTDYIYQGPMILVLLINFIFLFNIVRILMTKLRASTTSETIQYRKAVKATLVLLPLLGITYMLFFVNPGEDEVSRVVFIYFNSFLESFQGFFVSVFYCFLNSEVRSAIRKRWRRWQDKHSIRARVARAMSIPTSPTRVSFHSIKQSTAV
Briefly: Displacement of [125]oCRF from rat cortex CRF1 receptor. In outline: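 Rat cortex binding used ¹²⁵I-ovine-CRF as radioligand. pIC50 ± SEM and IC50 are geometric means of at least three experimental runs.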

The target in data set [4] is T1, Corticotropin-releasing factor receptor 1. The data set is described as follows: Antagonist activity at rat cortex CRF1 receptor assessed as inhibition of CRF-stimulated adenylate cyclase activity. The format is functional, tissue-based.
The nature of data set [5]: Solubility of the compound. The class given is physicochemical. In outline:
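Kinetic water solubility was measured in an in-house high-throughput assay.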

Data set [6] concerns Rattus norvegicus. The data set is described as follows: Ex vivo displacement of [125]oCRF from CRF1 receptor in rat cortex at 3.2 mg/kg, po. The format is functional. In outline: as §1
For data set [7], the target named is Corticotropin-releasing factor receptor 1 (Rattus norvegicus) (UniProt P35353). Briefly: Inhibition of CRF1 receptor.
Data set [8] in a line: Solubility at pH 7. The format is physicochemical. The conditions noted are these: buffer.
The nature of data set [9]: Solubility at pH 2. The format is physicochemical. The conditions noted are these: buffer.
In data set [10] the test system is Rattus norvegicus. Briefly: Ex vivo displacement of [125]oCRF from CRF1 receptor in rat pituitary at 3.2 mg/kg, po. The format is functional. In outline: as §1
Data set [11] has as its system Rattus norvegicus. The data set is described as follows: Attenuation of HPA axis activation in po dosed rat assessed as blockade of oCRF-induced elevation of plasma ACTH. The class given is functional. In outline: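 Rats were dosed orally, then challenged with exogenous oCRF at 4 µg/kg i.v., and plasma ACTH was measured. The MED was judged against CRF alone by one-way ANOVA with Dunnett's post hoc test (N = 12). ID50 (p.o.) was calculated with a confidence interval.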

Data set [12] in a line: Dissociation constant, pKa of the compound. The format is physicochemical. In outline:
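UV spectrophotometric pKa determination, with the value extrapolated to 0% organic solvent.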

In data set [13] the target is T2, Corticotropin-releasing factor receptor 1 (Homo sapiens, UniProt P34998).
T2 sequence (P34998 whole entry): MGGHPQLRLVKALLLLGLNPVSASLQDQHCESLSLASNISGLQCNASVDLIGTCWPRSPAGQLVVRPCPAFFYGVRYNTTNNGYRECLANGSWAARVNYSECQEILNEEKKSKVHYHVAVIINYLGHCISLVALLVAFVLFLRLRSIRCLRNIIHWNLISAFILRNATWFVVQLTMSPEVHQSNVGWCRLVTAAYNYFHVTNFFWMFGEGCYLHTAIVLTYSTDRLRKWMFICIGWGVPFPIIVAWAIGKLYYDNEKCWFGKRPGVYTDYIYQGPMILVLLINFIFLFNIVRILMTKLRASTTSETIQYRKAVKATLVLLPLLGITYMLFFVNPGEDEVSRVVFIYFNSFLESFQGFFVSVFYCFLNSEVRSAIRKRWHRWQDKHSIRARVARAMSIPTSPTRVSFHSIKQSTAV
The data set is described as follows: Antagonist activity at human CRF1 receptor endogenously expressed in human IMR32 cells. The format is functional, cell-based, IMR-32.

As for `CCC(C)Oc1cc(C)nc(Oc2c(C)cc(C)cc2C)c1C` (stereo unspecified), the values for the inhibition in vivo at 3.2 mg/kg with Rattus norvegicus [1] and in the data set on Rattus norvegicus [2] were 42% and 74%, respectively. The same molecule gave an IC50 in data set [3] of 28 nM.
In [3], `CCC(CC)Oc1cc(C)nc(Oc2c(C)cc(C=O)cc2C)c1C` returned an IC50 of 40 nM.
Regarding `CCC(CC)Oc1cc(C)nc(Oc2c(C)cc(C)cc2C)c1C`, the Ki was 7.6 nM in [4] and 8.5 nM in data set [13]. In addition, the results for the solubility in data set [5], in data set [8] and in data set [9] were under 1 µg/mL, 0.2 µg/mL (≈ 0.611 µM) and 3 µg/mL (≈ 9.16 µM), respectively. Besides, the inhibition in vivo at 3.2 mg/kg in the data set on Rattus norvegicus [6] was determined as 75%; with Rattus norvegicus [10] it was 72%. In addition, the IC50 in [7] and in data set [3] was 6.8 nM each time. Moreover, the ED50 in the data set on Rattus norvegicus [11] (read-out: ID50 (the source's name)) worked out at 35 mg/kg. The minimal effective dose with Rattus norvegicus [11] (read-out: MED) amounted to 10 mg/kg. Besides, the pKa in [12] was found to be 3.5.
With `CCC(CC)Oc1cc(C)nc(Oc2c(C)cc(OC)cc2C)c1C`, the inhibition in vivo at 3.2 mg/kg was determined as 75% with Rattus norvegicus [6] and 55% in the data set on Rattus norvegicus [10]. Further, in data set [3], the IC50 worked out at 2 nM.
Regarding `CCC(CC)Oc1cc(C)nc(Oc2c(C)cc(C)cc2C)c1N`, the results for the inhibition in vivo at 3.2 mg/kg with Rattus norvegicus [1] and with Rattus norvegicus [2] were 51% and 78%, respectively. Moreover, the IC50 in [3] was determined as 12 nM.
In data set [3], `CCC(CC)Oc1cc(C)nc(Oc2c(C)cc(C)cc2C)c1` showed an IC50 of 150 nM.
In data set [3], `CCC(CC)Oc1cc(C)nc(Oc2c(C)cc(C)cc2C)c1C(=O)O` had an IC50 of over 10000 nM.
On the same count and under the same terms, the figure for `CCC(CC)Oc1cc(C)nc(Oc2c(C)cc(C)cc2C)c1Br` is 9.8 nM.
In the case of `CCc1c(OC(CC)CC)cc(C)nc1Oc1c(C)cc(C)cc1C`, the figures for the inhibition in vivo at 3.2 mg/kg with Rattus norvegicus [1] and in the data set with Rattus norvegicus [2] were 66% and 57%, respectively. Further, the IC50 in data set [3] is 9.1 nM.
Molecule `CCC(CC)Oc1cc(C)nc(Oc2c(C)cc(C)cc2C)c1N(C)C` showed an IC50 in [3] of 25 nM.
In [3], `CCC(CC)Oc1c(C)c(C)nc(Oc2c(C)cc(C)cc2C)c1C` displayed an IC50 of 180 nM. Against the preceding molecule, the IC50 is about 7.2-fold higher.
Regarding `CCC(CC)Oc1cc(C)nc(Oc2c(C)cc(Br)cc2C)c1C`, the inhibition in vivo at 3.2 mg/kg in the data set on Rattus norvegicus [6] was determined as 47%; in the data set with Rattus norvegicus [10], 84%. The molecule further showed a half-inhibitory concentration (IC50) in data set [3] of 2.6 nM.
As to `CCC(CC)Oc1cc(C)nc(Oc2c(C)cc(C(C)(C)O)cc2C)c1C`, in data set [3], the IC50 worked out at 40 nM.
Consider `CCC(CC)Oc1cc(C)nc(Oc2c(C)cc(Cl)cc2C)c1C`, for which the figures for the inhibition in vivo at 3.2 mg/kg in the data set on Rattus norvegicus [6] and in the data set on Rattus norvegicus [10] were 66% and 76%, respectively. This molecule showed an IC50 in data set [3] of 5.5 nM.
`CCC(CC)Oc1cc(C)nc(Oc2c(C)cc(O)cc2C)c1C` showed an IC50 in [3] of 1400 nM.
In the case of `CCc1cc(C)c(Oc2nc(C)cc(OC(CC)CC)c2C)c(C)c1`, the inhibition in vivo at 3.2 mg/kg with Rattus norvegicus [1] came to 56%; with Rattus norvegicus [2] it was 55%. Further, the IC50 in [3] turned out to be 11 nM.
For `CCC(CC)Oc1cc(C)nc(Oc2c(C)cc(C)nc2C)c1C`, the inhibition in vivo at 3.2 mg/kg in the data set with Rattus norvegicus [1] turned out to be 6%; with Rattus norvegicus [2], 70%. In data set [5], this molecule had a solubility of 10 µg/mL (≈ 30.4 µM). For the same molecule, the pKa in [12] was 4.97. The IC50 in [3] was found to be 10 nM.
Consider `Cc1cc(C)c(Oc2nc(C)cc(OC3CCOC3)c2C)c(C)c1` (stereo unspecified), for which, in [3], the IC50 turned out to be 100 nM.
Same read-out and setting: the value for `CCC(CC)Oc1cc(C)nc(Oc2c(C)cccc2C)c1C` was 110 nM.
The same measure, in the same setting: the value for `CCc1cc(OC(CC)CC)c(C)c(Oc2c(C)cc(C)cc2C)n1` was 86 nM; that for `CCc1c(C)nc(Oc2c(C)cc(C)cc2C)c(C)c1OC(CC)CC` was over 10000 nM.
As to `CCOc1cc(C)c(Oc2nc(C)cc(OC(CC)CC)c2C)c(C)c1`, the inhibition in vivo at 3.2 mg/kg with Rattus norvegicus [6] turned out to be 43%; in the data set with Rattus norvegicus [10], 33%. In [3], this molecule gave an IC50 of 20 nM.
With `CCC(CC)Oc1nc(C)cc(Oc2c(C)cc(C)cc2C)c1C`, in [7], 3400 nM corresponded to half-maximal inhibition (IC50). This counts as single-digit micromolar.
Take `CCC(CC)Oc1cc(C)nc(Oc2c(C)cc(CO)cc2C)c1C`: the inhibition in vivo at 3.2 mg/kg in the data set on Rattus norvegicus [6] was 42%; in the data set on Rattus norvegicus [10] it was -20%. For the same molecule, the IC50 in data set [3] was 61 nM.
For the molecule `CCC(CC)Oc1cc(C)nc(Oc2c(C)cc(C(N)=O)cc2C)c1C`, the values for the inhibition in vivo at 3.2 mg/kg with Rattus norvegicus [6] and in the data set on Rattus norvegicus [10] were 33% and 15%, respectively. The IC50 in [3] came to 18 nM.
As for `CCC(CC)Oc1cc(C)nc(Oc2c(C)cc(I)cc2C)c1C`, the inhibition in vivo at 3.2 mg/kg in the data set on Rattus norvegicus [1] was determined as 72%; with Rattus norvegicus [2], 27%. The half-maximal inhibitory concentration (IC50) in data set [3] worked out at 12 nM.
In turn, `CCC(CC)Oc1cc(C)nc(Oc2c(C)cc(OC(C)C)cc2C)c1C` came in with an IC50 in data set [3] of 110 nM. That is a sub-micromolar value.
The same measure, in the same setting: the figure for `CCC(CC)Oc1cc(C)nc(Oc2c(C)cc(F)cc2C)c1C` is 32 nM.
Same read-out and setting: the value for `CCC(CC)Oc1cc(C)nc(Oc2c(C)cc(C)cc2C)c1C(=O)OC` was 470 nM.
For the molecule `CCC(CC)Oc1cc(C)nc(Oc2c(C)cc(C)cc2C)c1[N+](=O)[O-]`, the results for the inhibition in vivo at 3.2 mg/kg in the data set with Rattus norvegicus [1] and in the data set on Rattus norvegicus [2] were 35% and 59%, respectively. The IC50 in [3] was 15 nM.
The matching figures for `CCC(COC)Oc1cc(C)nc(Oc2c(C)cc(C)cc2C)c1C` (stereo unspecified): 49%, 75% and 11 nM.
For `CCCc1cc(C)c(Oc2nc(C)cc(OC(CC)CC)c2C)c(C)c1` the same measures were 34%, 42% and 9.8 nM.
`CCC(CC)Oc1cc(C)nc(Oc2c(C)cc(COC)cc2C)c1C`: the inhibition in vivo at 3.2 mg/kg is 57% in the data set with Rattus norvegicus [6] and 12% in the data set on Rattus norvegicus [10]. The molecule further gave an IC50 in [3] of 3.2 nM.
For `C/C=C(\CC)Oc1cc(C)nc(Oc2c(C)cc(C)cc2C)c1C` (mixture of isomers), the inhibition in vivo at 3.2 mg/kg in the data set with Rattus norvegicus [1] was 55%; in the data set on Rattus norvegicus [2], 75%. In data set [3], this molecule showed an IC50 of 16 nM.
